The source of these data is ChEMBL document CHEMBL1143345, “Towards Gram-negative antivirulence drugs: new inhibitors of HldE kinase” (Bioorg Med Chem, 2009).

The source made the active and inactive calls. No cut-off for these calls is given here.

The nature of data set [1]: Inhibition of Escherichia coli O18:K1 C7 HldE by luminescent assay. Put shortly:
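His-tagged E. coli O18:K1 C7 HldE (3 nM) pre-incubated 30 min at room temperature with inhibitor (≤5% DMSO). Then H-7-P 0.2 uM and ATP 0.2 uM added for 40 min in pH 7.5 Hepes, 1 mM MnCl2, 25 mM KCl, 0.012% Triton X-100, 1 mM DTT. ATP depletion read by luciferase luminescence; IC50 from 6–10 concentrations, means of three experiments.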

The nature of data set [2]: Inhibition of Neisseria meningitidis 2C43 HldA by luminescent assay. The procedure, abridged: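 His-tagged N. meningitidis 2C43 HldA (20 nM) pre-incubated 30 min at room temperature with inhibitor, then H-7-P 0.2 uM and ATP 0.2 uM added for 40 min. Buffer pH 7.5 Hepes, 1 mM MnCl2, 25 mM KCl, 0.012% Triton X-100, 1 mM DTT. Residual ATP measured by luciferase/luciferin luminescence; IC50 fitted from 6–10 concentrations.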

Data set [3] has as its target T1, Ribokinase (Escherichia coli K-12, UniProt P0A9J6).
T1 sequence (P0A9J6 whole entry): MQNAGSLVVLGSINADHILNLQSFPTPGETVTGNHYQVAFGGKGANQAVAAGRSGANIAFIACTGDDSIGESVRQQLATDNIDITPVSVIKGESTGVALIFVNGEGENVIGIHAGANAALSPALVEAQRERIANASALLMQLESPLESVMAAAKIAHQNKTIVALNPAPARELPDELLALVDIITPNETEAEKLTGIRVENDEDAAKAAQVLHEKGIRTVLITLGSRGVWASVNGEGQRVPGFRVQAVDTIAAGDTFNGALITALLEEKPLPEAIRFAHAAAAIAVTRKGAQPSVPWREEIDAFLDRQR
Briefly: Inhibition of Escherichia coli K12 MG1655 ribokinase by luminescent assay. The procedure, abridged:
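His-tagged E. coli K12 MG1655 ribokinase (0.6 nM) in pH 7.5 Hepes buffer with 1 mM MnCl2, 25 mM KCl, 0.012% Triton X-100, 1 mM DTT. Inhibitor pre-incubated 30 min at room temperature, then D-ribose 3 uM and ATP 3 uM added for 40 min. Remaining ATP detected by luciferase/luciferin luminescence; IC50 fitted from 6–10 concentrations.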

Data set [4] in a line: Inhibition of Escherichia coli O18:K1 C7 HldE by fluorescent assay. The procedure, abridged: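 Coupled fluorescent HldE-kinase assay: His-tagged E. coli O18:K1 C7 HldE (66 pM), 30 min inhibitor pre-incubation at room temperature, then H-7-P 1 uM, ATP 50 uM with PK/PEP/LDH/NADH. pH 7.5 Hepes, 1 mM MnCl2, 25 mM KCl, 0.012% Triton X-100, 1 mM DTT. NADH fluorescence read kinetically; Ki derived, substrate levels varied for competition.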

The subject of data set [5] is Escherichia coli. Briefly: Inhibition of Escherichia coli O18:K1 C7 HldE in presence of Triton-X100 by luminescent assay.
The test system of data set [6] is Escherichia coli. Briefly: Inhibition of Escherichia coli O18:K1 C7 HldE in presence of D-glycero-D-manno-heptose-7-phosphate by luminescent assay.
In data set [7] the test system is Escherichia coli. Briefly: Activity of Escherichia coli O18:K1 C7 HldE in presence of 1.8 uM D-glycero-D-manno-heptose-7-phosphate. Put shortly:
(§1)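 His-tagged HldE, Ni-NTA purified, steady-state kinetics with ATP varied at fixed H-7-P. Conditions are pH 7.5 with 1 mM MnCl2, 25 mM KCl and 5% DMSO in Hepes/Triton X-100/DTT buffer. ADP is detected by a pyruvate kinase/lactate dehydrogenase coupled system, reading NADH fluorescence kinetically (ex 360, em 520 nm). Values ± SD.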

For data set [8], the system named is Escherichia coli. Briefly: Activity of Escherichia coli O18:K1 C7 HldE in presence of 0.2 uM D-glycero-D-manno-heptose-7-phosphate. The procedure, abridged: as §1
In data set [9] the test system is Neisseria meningitidis. Briefly: Activity of Neisseria meningitidis 2C43 HldA in presence of 0.2 uM D-glycero-D-manno-heptose-7-phosphate. Put shortly: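 His-tagged HldA, Ni-NTA purified, at 20 nM with 0.2 µM H-7-P and ATP. Buffer is 50 mM Hepes pH 7.5, 1 mM MnCl2, 25 mM KCl, 0.012% Triton X-100 and 1 mM DTT. Reaction runs 40 min at room temperature. ATP depletion is read by luciferase/D-luciferin luminescence.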

The test system of data set [10] is Escherichia coli. Briefly: Activity of Escherichia coli O18:K1 C7 HldE in presence of 50 uM ATP. Put shortly:
(§2)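 His-tagged E. coli O18:K1 C7 HldE kinase steady-state kinetics, pH 7.5 with 1 mM MnCl2, 25 mM KCl, 5% DMSO. H-7-P Km measured at fixed ATP 50 uM or 0.3 uM; ADP formation followed by PK/LDH-coupled NADH fluorescence (ex 360, em 520 nm), read kinetically; values ± SD.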

Data set [11] relates to Escherichia coli. Briefly: Activity of Escherichia coli O18:K1 C7 HldE in presence of 0.3 uM ATP. Put shortly:
as §2

Compound in data set [12]: Nc1ncnc2c1ncn2[C@@H]1O[C@H](COP(=O)(O)OP(=O)(O)OP(=O)(O)O)[C@@H](O)[C@H]1O
Briefly: Activity of Escherichia coli K12 MG1655 ribokinase in presence of 3 uM D-ribose. Conditions: Escherichia coli K-12. Put shortly: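 His-tagged ribokinase, Ni-NTA purified, at 0.6 nM with 3 µM D-ribose and ATP. Buffer is 50 mM Hepes pH 7.5, 1 mM MnCl2, 25 mM KCl, 0.012% Triton X-100 and 1 mM DTT. Reaction runs 40 min at room temperature. ATP depletion is read by luciferase/D-luciferin luminescence. Values ± SD.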

Take `Cc1nc(-c2ccc3ccccc3c2)sc1C(=O)N(CC(=O)O)Cc1nc2ccccc2s1`: the values for the IC50 in data set [1], in [2] and in data set [3] were 0.48 µM, 12 µM and more than 33 µM, respectively.
Turning to `Cc1oc(-c2ccc(C(F)(F)F)cc2)nc1C(=O)N(CC(=O)O)Cc1ccccn1`, in [1], the IC50 – broadly, the concentration needed to halve the response being measured – stood at 142 µM.
Same read-out and setting: with `O=C(O)CN(Cc1ccccn1)C(=O)c1ccc(-c2ccccc2)cc1` the figure was more than 300 µM; with `COc1ccc(-c2nc(C(=O)N(CC(=O)O)Cc3ccccn3)c(C)o2)cc1`, 75 µM; with `Cc1oc(-c2cccc(C(F)(F)F)c2)nc1C(=O)N(CC(=O)O)Cc1ccccn1`, 35 µM.
Still for that read-out and setting: to `O=C(O)CN(Cc1ccccn1)C(=O)c1ccc(-c2ccccc2)o1` belongs 100 µM; to `COc1cccc(-c2nc(C)c(C(=O)N(CC(=O)O)Cc3nc4ccccc4s3)s2)c1`, 0.42 µM; to `Cc1nc(-c2ccccc2)sc1C(=O)N(CC(=O)O)Cc1ccccn1`, 52 µM.
For `Cc1nc(-c2cccc(S(C)(=O)=O)c2)sc1C(=O)N(CC(=O)O)Cc1nc2ccccc2s1`, half-maximal inhibition in data set [1] (IC50) was put at 75 µM.
Still for that read-out and setting: with `Cc1oc(-c2ccccc2)nc1C(=O)N(CC(=O)O)Cc1ccco1` the figure was more than 300 µM; with `Cc1oc(-c2cccc(-c3ccn[nH]3)c2)nc1C(=O)N(CC(=O)O)Cc1nc2ccccc2s1`, 0.11 µM; with `Cc1oc(-c2ccc([N+](=O)[O-])cc2)nc1C(=O)N(CC(=O)O)Cc1ccccn1`, 151 µM.
The same measure, in the same setting: with `Cc1oc(-c2ccccc2[N+](=O)[O-])nc1C(=O)N(CC(=O)O)Cc1ccccn1` the figure was 141 µM; with `Cc1oc(-c2ccccc2)cc1C(=O)N(CC(=O)O)Cc1ccccn1`, 42 µM.
Turning to `COc1cccc(-c2nc(C)c(C(=O)N(CC(=O)O)Cc3nc4ccccc4s3)o2)c1`, the IC50 in [1] was 0.27 µM; in [2], 6 µM; in data set [3], more than 300 µM.
On to `Cc1nc(-c2ccc(N)c([N+](=O)[O-])c2)sc1C(=O)N(CC(=O)O)Cc1ccccn1`, for which, in data set [1], the IC50 was 13 µM.
The same measure, in the same setting: to `Cc1oc(-c2ccccc2Br)nc1C(=O)N(CC(=O)O)Cc1ccccn1` belongs 44 µM.
Still for that read-out and setting: with `Cc1oc(-c2ccccc2)nc1C(=O)N(CC(=O)O)Cc1ccccn1` the figure was 51 µM; with `COc1cccc(-c2nc(C)c(C(=O)N(CC(=O)O)Cc3ccccn3)o2)c1`, 17 µM.
As to `Cc1oc(-c2cccc([N+](=O)[O-])c2)nc1C(=O)N(CC(=O)O)Cc1ccccn1`, the IC50 in data set [1] is 5.8 µM; in data set [2] it was more than 300 µM; in [3], more than 300 µM.
In [1], `Cc1nc(-c2ccccc2)oc1C(=O)N(CC(=O)O)Cc1ccccn1` displayed an IC50 of 69 µM. Affinity in [4] was put at a Ki of 38 µM. Moreover, the outcome in data set [5] and in data set [6] was Active.
As to `Cc1oc(-c2ccccc2)nc1C(=O)N(CC(=O)O)Cc1ccccc1`, the IC50 in data set [1] is more than 300 µM.
As to `Nc1ncnc2c1ncn2[C@@H]1O[C@H](COP(=O)(O)OP(=O)(O)OP(=O)(O)O)[C@@H](O)[C@H]1O`, the Km – broadly, the substrate concentration at which the rate is half of its maximum – in data set [7] is 147 µM; in [8] it was more than 0.8 µM; in data set [9], more than 0.4 µM.
`Cc1oc(-c2ccccc2)nc1C(=O)N(CC(=O)O)Cc1nccs1` displayed an IC50 in [1] of 110 µM.
On the same count and under the same terms, with `Cn1nc(-c2ccccc2)cc1C(=O)N(CC(=O)O)Cc1ccccn1` the figure was 57 µM.
`Cc1oc(-c2ccccc2)nc1C(=O)N(CC(=O)O)Cc1cccnc1` gave an IC50 in data set [1] of more than 300 µM.
As to `COc1cccc(-c2nc(C(=O)N(CC(=O)O)Cc3ccccn3)c(C)o2)c1`, the half-inhibitory concentration (IC50) was 15 µM in data set [1], more than 300 µM in data set [2] and more than 300 µM in [3].
As to `Cc1nc(-c2cccc([N+](=O)[O-])c2)sc1C(=O)N(CC(=O)O)Cc1nc2ccccc2s1`, the IC50 was 0.5 µM in data set [1], 75 µM in data set [2] and more than 300 µM in [3].
`CC(=O)Nc1cccc(-c2nc(C(=O)N(CC(=O)O)Cc3ccccn3)c(C)o2)c1`: the IC50 in [1] was determined as 28 µM.
`Cc1oc(-c2cccc(N)c2)nc1C(=O)N(CC(=O)O)Cc1ccccn1`: half-maximal inhibition in data set [1] (IC50) was put at 153 µM.
Still for that read-out and setting: with `Cc1oc(-c2ccccc2N)nc1C(=O)N(CC(=O)O)Cc1ccccn1` the figure was 31 µM; with `Cc1oc(-c2ccccc2)nc1C(=O)N(CC(=O)O)Cc1ccncc1`, more than 300 µM; with `Cc1oc(-c2ccc(Br)cc2)nc1C(=O)N(CC(=O)O)Cc1ccccn1`, 27 µM.
Still for that read-out and setting: with `Cc1onc(-c2ccccc2)c1C(=O)N(CC(=O)O)Cc1ccccn1` the figure was more than 300 µM; with `CC(=O)c1cccc(-c2nc(C)c(C(=O)N(CC(=O)O)Cc3ccccn3)s2)c1`, 216 µM.
Take `O=P(O)(O)OC[C@@H](O)[C@H]1OC(O)[C@@H](O)[C@@H](O)[C@@H]1O` (stereo partly drawn): the figures for the Km in [10] and in data set [11] were 0.6 µM and 0.23 µM, respectively.
`Cc1oc(-c2ccc(N)cc2)nc1C(=O)N(CC(=O)O)Cc1ccccn1`: the IC50 in data set [1] is 22 µM.
Same read-out and setting: to `COc1cccc(-c2nc(C(=O)N(CC(=O)O)Cc3ccc4ccccc4n3)c(C)o2)c1` belongs 12 µM; to `Cc1oc(-c2cccc(Br)c2)nc1C(=O)N(CC(=O)O)Cc1ccccn1`, 10 µM; to `COc1cc(-c2nc(C)c(C(=O)N(CC(=O)O)Cc3nc4ccccc4s3)s2)ccc1N`, 0.26 µM.
In data set [1], `Cc1nc(-c2ccccc2)oc1C(=O)N(CC(=O)O)Cc1ccccc1N` yielded an IC50 of more than 300 µM.
The same measure, in the same setting: with `Cc1oc(-c2cccc(NC(=O)C3CC3)c2)nc1C(=O)N(CC(=O)O)Cc1ccccn1` the figure was 14 µM.
Same read-out and setting: to `Cc1oc(-c2cccc(N3CCOCC3)c2)nc1C(=O)N(CC(=O)O)Cc1ccccn1` belongs 70 µM.
Take `Cc1nc(-c2ccc3[nH]ccc3c2)sc1C(=O)N(CC(=O)O)Cc1nc2ccccc2s1`: the IC50 was 0.33 µM in data set [1], 8.5 µM in data set [2] and more than 100 µM in data set [3].

B1: Ribokinase (Escherichia coli K-12), P0A9J6 (protein)
chain: MQNAGSLVVLGSINADHILNLQSFPTPGETVTGNHYQVAFGGKGANQAVAAGRSGANIAFIACTGDDSIGESVRQQLATDNIDITPVSVIKGESTGVALIFVNGEGENVIGIHAGANAALSPALVEAQRERIANASALLMQLESPLESVMAAAKIAHQNKTIVALNPAPARELPDELLALVDIITPNETEAEKLTGIRVENDEDAAKAAQVLHEKGIRTVLITLGSRGVWASVNGEGQRVPGFRVQAVDTIAAGDTFNGALITALLEEKPLPEAIRFAHAAAAIAVTRKGAQPSVPWREEIDAFLDRQR
As for B1, the Km in data set [12] was 18 µM.
